SMARCA2 activ = activators of SMARCA2 function | MG213 cells, MMTV-luciferase reporter, dexamethasone, overnight | activation, % at 9.1 µM | 370,000 tested, 1% active; in the data active = activation above about 7.8%;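 also: 0% = vehicle wells and 100% = reference activator wells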
NR2E3 ag-1 = activates human NR2E3 receptor; Q9Y5X4; CHO-S Gal4-NCOR/VP16-NR2E3 two-hybrid, luciferase; inhibition of corepressor binding, % at 3.98 µM; 360,000 tested, 0.35% active;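 active = inhibition above the mean of all tested compounds plus 3 SD, cut at about 70% in these data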;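 also: 0% = DMSO with NR2E3 transfected cells and 100% = cells lacking NR2E3 construct; higher means lower luciferase signal from less NR2E3 corepressor binding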
Target sequence (Q9Y5X4 whole entry, looked up, the tested form may be a part): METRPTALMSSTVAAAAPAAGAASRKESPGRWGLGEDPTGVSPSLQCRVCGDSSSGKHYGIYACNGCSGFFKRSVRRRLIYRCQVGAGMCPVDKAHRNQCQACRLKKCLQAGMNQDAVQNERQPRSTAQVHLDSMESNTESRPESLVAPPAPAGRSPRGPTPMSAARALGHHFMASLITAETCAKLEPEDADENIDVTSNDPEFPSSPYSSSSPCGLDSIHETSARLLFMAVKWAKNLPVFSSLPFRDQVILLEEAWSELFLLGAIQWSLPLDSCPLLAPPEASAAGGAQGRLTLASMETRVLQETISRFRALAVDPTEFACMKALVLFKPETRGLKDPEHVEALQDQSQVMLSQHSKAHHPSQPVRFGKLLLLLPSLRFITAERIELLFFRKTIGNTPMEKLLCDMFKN
NR2E3 ag-2 = agonists of human nuclear receptor NR2E3 | Q9Y5X4 | GST-NR2E3/biotin-RetCOR TR-FRET, 1536-well | inhibition of corepressor binding, % at 4.78 µM | 320,000 tested, 0.12% active | AID 2300;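 active = percent inhibition above the cutoff of mean plus 3 SD of all tested compounds, set per screening campaign, cut at about 20% in these data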;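 also: 0% = DMSO wells and 100% = biotin wells as full block of FRET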
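System: GST-tagged NR2E3 plus biotinylated RetCOR corepressor; Buffer or medium: pH 7.5 Tris-based buffer; Probe or stimulus: RetCOR corepressor, biotinylated, 7 nM; Doses: compound at 4.8 µM, single dose; Schedule: 5 h incubation at 4 °C; Technique: time-resolved FRET; Evaluation: percent inhibition of TR-FRET ratio; Replication: one well per compound, singlicate testing.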
COUP-TFII inh = NR2F2 (human) inhibition, primary screen | P24468 | 370,000 tested, 0.7% active | inhibition, % at 8.6 µM | HEK293T NGFI-A luciferase reporter, luminescence | AID 686940;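 active = inhibition above a per-plate cutoff, mean inhibition of test wells between control levels plus 3 SD, cut at about 38% in these data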;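 also: cells cotransfected with COUP-TFII expression vector driving the NGFI-A reporter; 0% = median of COUP-TF2 test wells and 100% = reporter-only cells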
GalR3 antag = antagonists of human GalR3; O60755; HEK293 GalR3-CNG cAMP membrane potential fluorescence; galR3 body fused to GalR1 C-terminus; inhibition, % at 3 µM; 360,000 tested, 0.44% active;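 active = inhibition above the screen-wide average plus 3 SD, cut at about 13% in these data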;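 also: forskolin and galanin both at EC90 stimulate the cells; cAMP rise reported by CNG channel membrane potential dye signal; 0% = forskolin plus galanin with DMSO and 100% = forskolin alone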
NR2E3 ag confirm-1 = confirmation of human NR2E3 nuclear receptor agonists; cell-free NR2E3 corepressor release, TR-FRET, 5 h; 360 tested, 39% active; activation (reported as inhibition), % at 3.98 µM; shares compounds with NR2E3 ag-2; in the data active = activation above about 20%
PPARg-NCOR2 ag = PPARg-NCOR2 interaction agonism, NR2E3 counter-screen; inhibition, % at 3.98 µM; 360 tested, 45% active; TR-FRET PPARg-NCOR2 coregulator interaction, biochemical; shares compounds with NR2E3 ag-2; AID 504787; in the data active = inhibition above about 20%;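 also: 0% = DMSO vehicle and 100% = wells without protein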
NR2E3 ag confirm-2 = confirmation of human NR2E3 agonists. shares compounds with NR2E3 ag-1. CHO-S mammalian two-hybrid NR2E3-NCOR, luciferase luminescence. inhibition, % at 3.98 µM. 2,300 tested, 51% active;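 active = average inhibition above a cutoff equal to the mean inhibition of all tested compounds plus one SD, cut at about 70% in these data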;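 also: 0% = DMSO in NR2E3 cells and 100% = DMSO in cells lacking NR2E3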
GAL4-VP16 luc = counter-screen for NR2E3 agonists: GAL4-VP16 reporter inhibitors. shares compounds with NR2E3 ag-1. CHO-S GAL4-VP16 luciferase reporter, luminescence. inhibition, % at 3.98 µM. 2,300 tested, 29% active;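 active = mean inhibition above a cutoff equal to the average over all tested compounds plus one standard deviation, cut at about 70% in these data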;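 also: luciferase from a UAS reporter driven by GAL4-VP16 transactivation; 0% = DMSO with VP16-transfected cells and 100% = DMSO with cells lacking VP16; higher means less reporter light so more repression of VP16 activity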
The depositor's hits bear a star; nt = not tested or not shown. Sampled rows, rich in hits. Any-hit rate of the full collection: about 2.2%.

SMILES	SMARCA2 activ	NR2E3 ag-1	NR2E3 ag-2	COUP-TFII inh	GalR3 antag	NR2E3 ag confirm-2	GAL4-VP16 luc	others
CCOC(=O)[C@]12Cc3cc(Cl)ccc3[C@H]1N(C1CCCCC1)C(=O)c1ccccc12	nt	65	nt	nt	nt	96*	59
COC(=O)[C@]12OC[C@]34C([C@@H](O)[C@@H]1O)[C@]1(C)CC(=O)C(O)=C(C)[C@@H]1C[C@H]3OC(=O)[C@H](O)[C@@H]24 (stereo partly specified)	-2	63	2	76*	-4	15	11
CCN(CCNc1ccc([N+](=O)[O-])c2cccnc12)S(=O)(=O)c1ccccc1	-5	-37	0	4	-1	nt	nt
CCN(CC)C(=O)c1ccc(NC(=O)c2cc(S(=O)(=O)N3CCCCCC3)ccc2OC)cc1	2	-31	2	14	-4	nt	nt
N#CCC[C@@H]1CC[C@]2(CCCN(Cc3ccncc3)C2)O1	-1	nt	nt	15	nt	nt	nt
COc1ccccc1N	2	nt	nt	1	-3	nt	nt
CCOC(=O)CC[C@@H]1CC[C@]2(CCCN(Cc3ccccn3)C2)O1	-2	nt	nt	-2	nt	nt	nt
CCC(=O)[C@@H](C)[C@@H](O)[C@H](C)C[C@@H](C)C1OC(=O)C[C@@]2(O)CC=C(C)C(O2)C(C)=CCCC[C@H](O[C@H]2C[C@@H](OC(N)=O)[C@H](O)[C@@H](C)O2)C=C[C@H](C)C[C@H]1C (stereo partly specified)	nt	93*	nt	nt	nt	98*	84*
CCN(CC)C(=O)c1ccc(NC(=O)c2cccc(S(=O)(=O)N3CCN(Cc4ccccc4)CC3)c2)cc1	-3	57	-2	1	-2	54	52
Cc1c(NS(=O)(=O)c2ccccc2)ccc([N+](=O)[O-])c1Cl	-6	85*	nt	19	-1	96*	84*
COC(=O)C[C@]1(C(=O)OC)CN(C#N)N(c2ccc(Cl)cc2)C12c1ccccc1-c1ccccc12	-10	89*	2	102*	8	80*	21
Cc1cc(N2CCNC[C@@H]2C)ccc1N1CCN[C@@H](C)C1	0	nt	nt	15	-7	nt	nt
Oc1cc(Cl)c(Cl)c(Cl)c1Cl	5	74*	nt	18	-6	66	75*
CCOC(=O)CC[C@@H]1CC[C@]2(CCCN(Cc3ccncc3)C2)O1	-5	nt	nt	13	nt	nt	nt
OC1CN2CCC(O)C2C(O)C1O (stereo unspecified)	1	nt	nt	9	-7	nt	nt
CCOC(=O)[C@]12Cc3cc(Cl)ccc3[C@H]1N(CC(=O)OC)C(=O)c1ccccc12	nt	61	nt	nt	nt	2	12
COC(=O)[C@H]1C[C@@]2(C)c3ccccc3N[C@H]2N1	0	nt	nt	-4	nt	nt	nt
CN(Cc1cccc(-c2ccncc2)c1)C(=O)Oc1ccc([N+](=O)[O-])cc1	nt	90*	nt	nt	nt	81*	74*
COc1ccc(Cc2cn(C)c(N)n2)cc1	-1	nt	nt	-5	nt	nt	nt
Cc1ccc(-c2cc(-c3ccc(C)cc3)[n+](-c3ccccc3)c(-c3ccc(C)cc3)c2)cc1	nt	100*	2	nt	nt	100*	96*
CC1=CC(O)C(O)C2(C)C1CC1OC(=O)C(O)C3C(C)C(O)C4(O)OCC13C42 (stereo unspecified)	nt	-16	nt	nt	nt	nt	nt
Cc1ccc(-c2cc(-c3ccc(C)cc3)[n+](-c3ccc(C(=O)[O-])cc3)c(-c3ccc(C)cc3)c2)cc1	1	0	2	7	-1	nt	nt
CN(C(=O)Oc1ccc([N+](=O)[O-])cc1)c1ccccc1	0	-15	3	-3	8	nt	nt
Cn1ncnc2c(=O)n(C)c(=O)nc1-2	nt	104*	32*	nt	nt	98*	97*	NR2E3 ag confirm-1=36*;PPARg-NCOR2 ag=66*
